# Assay results published in ChEMBL document CHEMBL1275385, “Discovery and biological evaluation of potent, selective, orally bioavailable, pyrazine-based blockers of the Na(v)1.8 sodium channel with efficacy in a model of neuropathic pain” (Bioorg Med Chem, 2010).
# pIC50: −log10 of the molar value. Activity calls are given as the source filed them.
# Experiments:
# [1] = target: T1, Sodium channel protein type 2 subunit alpha (Homo sapiens, UniProt Q99250); assay: Inhibition of human recombinant NaV1.2 by electrophysiology
# In short: (§1)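 Whole-cell voltage clamp of HEK-293 cells expressing recombinant human Nav1.2. Membrane potential was held at the V1/2 of steady-state inactivation, −60 mV. Compounds came from 10 mM DMSO stocks, diluted in extracellular solution (final DMSO <0.1%) and perfused at 1–2 mL/min at room temperature (21–25 °C). Tested at 1–3 concentrations with 2–6 measurements each; estimates averaged. Single-point data given as % inhibition at 3 µM.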
# Homo sapiens = species on record: Homo sapiens; assay: Selectivity ratio of IC50 for human NAv1.8 to IC50 for human Nav1.2
# In short: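 Ratio of the IC50 values from whole-cell voltage clamp of human Nav1.8 (held at −40 mV) and human Nav1.2 (held at −60 mV), both expressed in HEK-293 cells. Each channel was held at its inactivation V1/2.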
# [2] = Volume of distribution at steady state in rat at 3 mg/kg, iv; format: ADME, organism-based; parameters: dose 3 mg/kg, route intravenous; details: in vivo, read-out: Vdss
# In short: (§2)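 Rat pharmacokinetics (n = 3) after a single 3 mg/kg iv or po dose. Plasma clearance, Vss, half-life and oral bioavailability were derived from plasma exposure.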
# [3] = Cmax in rat at 3 mg/kg, po; format: ADME, organism-based; parameters: dose 3 mg/kg, route oral; details: in vivo
# Rattus norvegicus [4] = assay: Analgesic activity in po dosed Sprague-Dawley rat L5/L6 spinal nerve injury Chung model of neuropathic pain assessed as reduction of von Frey hair-induced paw withdrawal threshold administered 60 mins before von Frey hair challenge; format: functional
# In short: (§3)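 Rats with L5/L6 spinal nerve ligation (Kim and Chung method) dosed orally at 10, 30 or 100 mg/kg, 60 min before von Frey testing of paw withdrawal threshold on the injured and contralateral sides. At least six animals per group, compared with vehicle-treated animals; mean ± SEM, ANOVA with post-hoc tests (P <0.05). ED50 estimated by least-squares linear regression.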
# Plasma = assay: Plasma protein binding in rat; format: ADME, cell-free
# [5] = Oral bioavailability in rat at 3 mg/kg; format: ADME, organism-based; details: in vivo; in short: as §2
# [6] = target: Sodium channel protein type 10 subunit alpha (Rattus norvegicus, UniProt Q62968); assay: Inhibition of tetrodotoxin-resistant NaV1.8 in rat dorsal root ganglion neurons at holding potential -100 mV by whole-cell patch clamp electrophysiology assay; format: tissue-based
# [7] = target: Sodium channel protein type 10 subunit alpha (Mus musculus, UniProt Q6QIY3); assay: Inhibition of mouse NaV1.8 expressed in HEK293 cells by isotopic efflux assay; format: cell-based
# In short: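 HEK293 cells stably expressing mouse Nav1.8 were loaded overnight with radiotracer, then stimulated. Efflux was read at a single time point on the linear part of the efflux curve. % inhibition = (1 − [test − reference blocker]/[control − reference blocker]) × 100. Eight-point concentration–response curves run in duplicate gave the IC50.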
# [8] = target: Sodium channel protein type 10 subunit alpha (Homo sapiens, UniProt Q9Y5Y9); assay: Inhibition of human recombinant NaV1.8 expressed in HEK293 cells by conventional voltage clamp electrophysiology assay; format: cell-based
# In short: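 HEK-293 cells stably expressing human Nav1.8 were recorded by conventional whole-cell voltage clamp with the holding potential at the inactivation V1/2, −40 mV. DMSO stocks (10 mM) were diluted into extracellular solution (final DMSO <0.1%) and gravity-perfused at 1–2 mL/min at 21–25 °C. Each compound was run at 1–3 concentrations with 2–6 measurements each; estimates averaged.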
# [9] = Clearance in rat microsomes; format: ADME, Liver, Microsome
# [10] = target: Beta-2 adrenergic receptor (Homo sapiens) (UniProt P07550); assay: Inhibition of human adrenergic beta2 receptor at 10 uM
# [11] = Inhibition of BZD receptor at 10 uM
# [12] = Half life in rat at 3 mg/kg, po; format: ADME, organism-based; parameters: dose 3 mg/kg, route oral; details: in vivo; in short: as §2
# [13] = Half life in rat at 3 mg/kg, iv; format: ADME, organism-based; parameters: dose 3 mg/kg, route intravenous; details: in vivo; in short: as §2
# [14] = Aqueous solubility of the compound; format: physicochemical; details: buffer
# [15] = target: Substance-P receptor (Homo sapiens) (UniProt P25103); assay: Inhibition of human NK1 receptor at 10 uM
# [16] = target: T1, Sodium channel protein type 2 subunit alpha; assay: Inhibition of human recombinant NaV1.2 at 3 uM by electrophysiology; in short: as §1
# Rattus norvegicus [17] = assay: Analgesic activity in Sprague-Dawley rat L5/L6 spinal nerve injury Chung model of neuropathic pain assessed as reduction of von Frey hair-induced paw withdrawal threshold at 100 mg/kg, po administered 60 mins before von Frey hair challenge; format: functional; in short: as §3
# [18] = Selectivity ratio of IC50 for human NaV1.8 to IC50 for human Nav1.2
# [19] = Selectivity ratio of IC50 for tetrodotoxin-resistant NaV1.8 in rat dorsal root ganglion neurons to IC50 for human Nav1.2; format: tissue-based
# In short: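 Ratio of the IC50 for native TTX-resistant current in dissociated rat DRG neurons (held at V1/2, −40 mV) to the IC50 for recombinant human Nav1.2 in HEK-293 cells (held at −60 mV).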
# Sodium channel protein type 10 subunit alpha (Rattus norvegicus, UniProt Q62968), sequence (Q62968 whole entry): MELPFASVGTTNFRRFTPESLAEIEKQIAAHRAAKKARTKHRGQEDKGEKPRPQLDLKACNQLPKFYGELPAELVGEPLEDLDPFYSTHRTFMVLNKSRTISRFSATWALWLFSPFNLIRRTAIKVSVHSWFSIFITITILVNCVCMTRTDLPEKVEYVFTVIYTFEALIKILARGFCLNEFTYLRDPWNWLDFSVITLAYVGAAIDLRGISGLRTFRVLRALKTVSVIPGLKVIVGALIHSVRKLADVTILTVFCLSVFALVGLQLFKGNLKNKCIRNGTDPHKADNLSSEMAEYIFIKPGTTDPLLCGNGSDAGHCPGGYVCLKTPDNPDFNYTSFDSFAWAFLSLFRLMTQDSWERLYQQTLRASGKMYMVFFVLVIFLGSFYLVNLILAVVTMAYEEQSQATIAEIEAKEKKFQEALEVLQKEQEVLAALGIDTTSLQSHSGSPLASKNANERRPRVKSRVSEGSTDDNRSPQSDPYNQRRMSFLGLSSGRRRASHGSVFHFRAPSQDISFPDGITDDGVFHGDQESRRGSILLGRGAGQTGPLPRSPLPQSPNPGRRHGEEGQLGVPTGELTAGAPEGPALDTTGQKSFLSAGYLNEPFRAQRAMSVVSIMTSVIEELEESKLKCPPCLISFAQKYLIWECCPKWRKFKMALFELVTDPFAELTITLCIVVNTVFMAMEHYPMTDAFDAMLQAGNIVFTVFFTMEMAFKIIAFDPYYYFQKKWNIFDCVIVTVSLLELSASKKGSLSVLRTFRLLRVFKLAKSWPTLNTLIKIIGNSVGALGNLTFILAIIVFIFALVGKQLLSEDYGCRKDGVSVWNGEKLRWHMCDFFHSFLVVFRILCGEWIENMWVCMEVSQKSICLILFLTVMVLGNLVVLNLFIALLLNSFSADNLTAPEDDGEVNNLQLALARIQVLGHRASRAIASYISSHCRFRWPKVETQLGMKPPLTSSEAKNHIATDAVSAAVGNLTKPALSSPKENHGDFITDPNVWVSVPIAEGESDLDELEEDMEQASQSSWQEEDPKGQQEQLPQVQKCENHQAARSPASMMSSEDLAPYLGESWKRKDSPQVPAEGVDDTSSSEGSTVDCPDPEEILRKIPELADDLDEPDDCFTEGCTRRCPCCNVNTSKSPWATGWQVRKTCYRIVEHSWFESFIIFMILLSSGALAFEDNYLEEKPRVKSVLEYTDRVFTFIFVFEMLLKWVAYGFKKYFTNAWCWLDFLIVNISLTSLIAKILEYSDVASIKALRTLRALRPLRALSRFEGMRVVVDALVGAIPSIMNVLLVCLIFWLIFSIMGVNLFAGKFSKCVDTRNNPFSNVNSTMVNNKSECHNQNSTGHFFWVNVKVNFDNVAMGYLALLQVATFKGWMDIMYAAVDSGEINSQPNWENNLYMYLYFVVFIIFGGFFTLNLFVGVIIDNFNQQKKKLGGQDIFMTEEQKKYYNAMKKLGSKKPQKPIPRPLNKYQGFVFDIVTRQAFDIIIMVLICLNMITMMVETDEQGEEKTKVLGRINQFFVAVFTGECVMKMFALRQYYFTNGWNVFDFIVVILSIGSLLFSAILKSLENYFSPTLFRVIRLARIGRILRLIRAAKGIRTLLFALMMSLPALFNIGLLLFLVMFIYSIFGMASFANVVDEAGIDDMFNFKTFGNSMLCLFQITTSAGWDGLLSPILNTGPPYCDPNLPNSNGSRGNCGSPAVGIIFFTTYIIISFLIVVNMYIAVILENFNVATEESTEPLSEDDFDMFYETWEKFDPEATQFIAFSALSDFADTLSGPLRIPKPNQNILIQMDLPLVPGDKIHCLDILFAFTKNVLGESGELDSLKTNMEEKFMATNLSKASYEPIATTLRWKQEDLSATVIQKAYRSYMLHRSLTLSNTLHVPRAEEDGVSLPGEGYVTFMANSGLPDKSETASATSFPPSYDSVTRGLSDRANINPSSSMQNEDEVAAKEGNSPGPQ
# Sodium channel protein type 10 subunit alpha (Mus musculus, UniProt Q6QIY3), sequence (Q6QIY3 whole entry): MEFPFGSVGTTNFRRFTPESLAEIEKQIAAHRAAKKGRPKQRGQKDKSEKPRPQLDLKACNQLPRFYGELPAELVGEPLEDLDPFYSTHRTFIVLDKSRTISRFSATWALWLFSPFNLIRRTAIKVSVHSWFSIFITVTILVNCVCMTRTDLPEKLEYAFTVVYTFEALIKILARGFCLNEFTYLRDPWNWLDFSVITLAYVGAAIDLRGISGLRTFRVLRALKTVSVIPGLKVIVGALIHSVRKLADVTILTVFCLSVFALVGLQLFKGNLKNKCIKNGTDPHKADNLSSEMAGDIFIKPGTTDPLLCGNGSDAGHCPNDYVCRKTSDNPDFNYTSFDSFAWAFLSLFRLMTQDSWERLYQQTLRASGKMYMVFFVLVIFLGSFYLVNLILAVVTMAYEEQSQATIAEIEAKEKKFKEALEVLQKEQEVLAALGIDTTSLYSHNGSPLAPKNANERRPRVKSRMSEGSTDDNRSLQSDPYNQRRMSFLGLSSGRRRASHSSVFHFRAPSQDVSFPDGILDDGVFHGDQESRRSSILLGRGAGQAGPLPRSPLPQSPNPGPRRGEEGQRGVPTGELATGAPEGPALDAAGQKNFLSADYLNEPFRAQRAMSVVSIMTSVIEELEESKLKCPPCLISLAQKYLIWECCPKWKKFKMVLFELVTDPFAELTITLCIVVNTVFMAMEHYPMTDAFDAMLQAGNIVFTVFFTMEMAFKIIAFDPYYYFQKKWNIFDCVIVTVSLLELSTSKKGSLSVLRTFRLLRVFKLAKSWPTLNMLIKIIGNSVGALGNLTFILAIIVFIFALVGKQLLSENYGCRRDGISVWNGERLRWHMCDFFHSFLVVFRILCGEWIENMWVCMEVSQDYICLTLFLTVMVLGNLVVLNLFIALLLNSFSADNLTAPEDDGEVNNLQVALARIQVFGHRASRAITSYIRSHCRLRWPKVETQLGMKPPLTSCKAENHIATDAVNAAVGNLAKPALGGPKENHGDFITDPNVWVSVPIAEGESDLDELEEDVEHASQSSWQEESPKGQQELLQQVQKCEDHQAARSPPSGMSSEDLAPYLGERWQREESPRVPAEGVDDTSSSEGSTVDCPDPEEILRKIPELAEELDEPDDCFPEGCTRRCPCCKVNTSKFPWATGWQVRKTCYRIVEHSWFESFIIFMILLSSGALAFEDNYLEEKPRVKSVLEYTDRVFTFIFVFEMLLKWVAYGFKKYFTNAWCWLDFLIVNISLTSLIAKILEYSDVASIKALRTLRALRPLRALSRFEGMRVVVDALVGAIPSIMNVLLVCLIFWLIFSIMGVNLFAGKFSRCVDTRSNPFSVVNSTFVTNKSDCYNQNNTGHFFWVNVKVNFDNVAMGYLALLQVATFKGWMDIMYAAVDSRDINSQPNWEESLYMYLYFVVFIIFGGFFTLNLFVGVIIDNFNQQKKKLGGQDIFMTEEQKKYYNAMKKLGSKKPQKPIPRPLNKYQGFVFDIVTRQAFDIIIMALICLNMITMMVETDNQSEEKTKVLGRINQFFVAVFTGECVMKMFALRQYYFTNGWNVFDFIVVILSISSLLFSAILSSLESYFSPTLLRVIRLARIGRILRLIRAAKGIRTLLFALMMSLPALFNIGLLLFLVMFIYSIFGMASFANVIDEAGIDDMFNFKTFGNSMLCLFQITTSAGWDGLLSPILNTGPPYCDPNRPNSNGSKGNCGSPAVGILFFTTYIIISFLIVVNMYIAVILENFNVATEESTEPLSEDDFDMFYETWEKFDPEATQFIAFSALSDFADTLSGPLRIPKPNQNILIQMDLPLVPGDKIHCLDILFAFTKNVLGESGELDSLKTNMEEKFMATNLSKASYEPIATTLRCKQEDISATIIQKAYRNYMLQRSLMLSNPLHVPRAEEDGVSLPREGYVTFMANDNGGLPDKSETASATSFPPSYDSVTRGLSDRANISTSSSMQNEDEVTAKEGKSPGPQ
# Substance-P receptor (Homo sapiens), sequence (P25103 whole entry): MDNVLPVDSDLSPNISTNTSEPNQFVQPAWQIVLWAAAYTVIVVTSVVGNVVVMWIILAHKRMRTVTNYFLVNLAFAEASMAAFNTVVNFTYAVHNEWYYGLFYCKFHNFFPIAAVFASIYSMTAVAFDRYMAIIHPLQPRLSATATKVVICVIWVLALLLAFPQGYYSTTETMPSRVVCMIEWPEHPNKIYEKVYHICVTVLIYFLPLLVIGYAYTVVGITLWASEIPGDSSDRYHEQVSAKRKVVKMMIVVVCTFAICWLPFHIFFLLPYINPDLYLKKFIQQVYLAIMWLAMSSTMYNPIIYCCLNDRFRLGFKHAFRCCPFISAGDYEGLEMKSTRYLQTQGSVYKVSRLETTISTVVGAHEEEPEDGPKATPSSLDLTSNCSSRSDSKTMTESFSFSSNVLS
# Beta-2 adrenergic receptor (Homo sapiens), sequence (P07550 whole entry, looked up): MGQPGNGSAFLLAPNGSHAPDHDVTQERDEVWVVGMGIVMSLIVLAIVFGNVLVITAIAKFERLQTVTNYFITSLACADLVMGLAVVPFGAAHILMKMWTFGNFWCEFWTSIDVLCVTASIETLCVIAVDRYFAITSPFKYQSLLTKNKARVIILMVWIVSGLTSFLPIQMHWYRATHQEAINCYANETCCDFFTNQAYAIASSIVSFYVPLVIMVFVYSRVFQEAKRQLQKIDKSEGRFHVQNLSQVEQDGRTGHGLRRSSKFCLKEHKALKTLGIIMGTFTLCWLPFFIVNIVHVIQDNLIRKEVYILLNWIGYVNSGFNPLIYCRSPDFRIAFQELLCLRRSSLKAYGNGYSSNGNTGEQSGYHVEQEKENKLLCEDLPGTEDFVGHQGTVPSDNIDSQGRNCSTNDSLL
SMILES,pIC50 [1],pIC50 [6],pIC50 [7],pIC50 [8],solubility [14] [µg/mL],CL [9] [µL/min],also measured
O=C(NCc1cccnc1N1CCOCC1)c1cncc(-c2ccc(OC(F)(F)F)cc2)n1,5.82,7.07,6.32,7.72,> 50,–,Ratio IC50 (Homo sapiens): 79; Vd [2]: 3.3 L/kg; Cmax [3]: 150 ng/mL; Activity (Rattus norvegicus [4]): Dose-dependent effect; ED50 (Rattus norvegicus [4]): 78 mg/kg; Activity (Plasma): 93.2%; bioavailability [5]: 18.2%; clearance [9]: 98 µL/min; inhibition [10]: > 60%; inhibition [11]: > 60%; half-life [12]: 1.6 h; half-life [13]: 1.9 h; inhibition [15]: > 60%
O=C(NCc1cccnc1Cl)c1cncc(-c2ccc(OC(F)(F)F)cc2)n1,5.41,7.05,5.99,7.00,–,143,–
O=C(NCc1cccnc1N1CCCC1)c1cncc(-c2ccc(Cl)cc2)n1,6.00,6.26,6.68,7.52,0.65,–,–
Cc1ccccc1CNC(=O)c1cncc(-c2ccc(Cl)cc2)n1,–,6.96,5.87,7.57,< 0.1,–,inhibition [16]: 2%
Cc1cc(C)cc(NC(=O)c2cncc(-c3ccc(OC(F)(F)F)cc3)n2)c1,–,–,7.24,–,< 0.1,–,inhibition [16]: 93%
Cc1cccc(NC(=O)c2cncc(-c3ccc(Cl)cc3)n2)c1,5.09,6.55,6.02,8.22,< 0.1,–,Ratio IC50 (Homo sapiens): > 1000
Cc1ccccc1CNC(=O)c1cncc(-c2ccc(OC(F)(F)F)cc2)n1,5.92,6.77,6.62,7.74,–,–,–
COc1cc(NC(=O)c2ccc(-c3ccc(Cl)cc3)o2)cc(OC)c1,–,–,–,–,< 0.1,140,–
CC(C)Oc1cccc(NC(=O)c2cncc(-c3ccc(C#N)cc3)n2)c1,5.04,6.89,6.14,7.31,0.08,120,–
CCOc1ccc(-c2cncc(C(=O)NCc3ccccc3C)n2)cc1,6.33,7.72,6.96,8.70,0.14,630,–
Cc1cc(C)cc(NC(=O)c2cncc(-c3ccc(C#N)cc3)n2)c1,5.80,7.08,6.33,8.10,0.03,140,Vd [2]: 5.1 L/kg; Activity (Plasma): 55.2%; bioavailability [5]: 0%; inhibition in vivo at 100 mg/kg (Rattus norvegicus [17]): < 20%; inhibition [10]: inactive; inhibition [11]: inactive; half-life [13]: 1.6 h; inhibition [15]: inactive
CCOc1ccc(-c2cncc(C(=O)Nc3cc(C)cc(C)c3)n2)cc1,6.44,7.92,7.25,8.70,< 0.1,–,–
O=C(Nc1cccnc1)c1cncc(-c2ccc(Cl)cc2)n1,–,–,4.74,–,–,–,–
O=C(NCCc1ccc(Cl)cc1)c1cncc(-c2ccc(Cl)cc2)n1,6.00,6.44,5.57,7.72,< 0.1,–,Ratio IC50 (Homo sapiens): 53; Ratio IC50 [18]: 53
O=C(NCc1cnccc1N1CCOCC1)c1cncc(-c2ccc(Cl)cc2)n1,–,–,4.54,–,–,–,–
O=C(NCc1ccncc1N1CCOCC1)c1cncc(-c2ccc(Cl)cc2)n1,–,–,5.38,6.49,–,–,–
O=C(NCc1cccnc1)c1cncc(-c2ccc(Cl)cc2)n1,–,–,4.96,–,1,–,–
Cc1cccc(NC(=O)c2cncc(-c3ccc(OC(F)(F)F)cc3)n2)c1,5.66,7.80,7.18,8.30,< 0.1,–,–
Cc1cc(C)cc(NC(=O)c2cncc(-c3ccc(Cl)cc3)n2)c1,5.30,7.28,6.31,8.52,< 0.1,83,Ratio IC50 (Homo sapiens): > 1000; Ratio IC50 [19]: > 1600
O=C(NCc1cccnc1N1CCOCC1)c1cncc(-c2ccc(Cl)cc2)n1,–,6.55,5.60,7.43,2.7,410,inhibition [16]: 11%
COc1cc(NC(=O)c2cncc(-c3ccc(Cl)cc3)n2)cc(OC)c1,5.21,6.72,5.97,8.22,< 0.1,–,Ratio IC50 (Homo sapiens): > 1000
CCOc1ccc(-c2cncc(C(=O)Nc3cccc(C)c3)n2)cc1,6.00,7.17,6.19,9.00,< 0.1,–,–
Cc1ccccc1CNC(=O)c1cncc(-c2ccc(C#N)cc2)n1,6.00,6.35,5.03,6.82,0.35,–,–
